The results in this text go back to ChEMBL document CHEMBL4017460, “A Tobramycin Vector Enhances Synergy and Efficacy of Efflux Pump Inhibitors against Multidrug-Resistant Gram-Negative Bacteria” (J Med Chem, 2017).

For data set [1], the system named is Pseudomonas aeruginosa. The data set is described as follows: Induction of outer membrane permeabilization in Pseudomonas aeruginosa PAO1 assessed as increase in tetracycline uptake at 29 ug/ml measured at 1 min interval for 30 mins by fluorescence assay. It counts as functional. In short, it runs like this: (§1)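 Tetracycline uptake assay in P. aeruginosa PAO1: enhancement of tetracycline fluorescence as it enters cells, monitored with compound present at several concentrations.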

Data set [2] relates to Pseudomonas aeruginosa. The data set is described as follows: Induction of cytoplasmic membrane depolarization in Pseudomonas aeruginosa PAO1 at 16 ug/ml by DiSC3(5) dye based fluorescence assay. It counts as functional. In outline: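 Cytoplasmic membrane depolarization in P. aeruginosa PAO1, monitored by DiSC3(5) fluorescence across a range of compound concentrations. Colistin served as positive control.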

The subject of data set [3] is Pseudomonas aeruginosa. The data set is described as follows: Antibacterial activity against Pseudomonas aeruginosa PAO1 assessed as ratio of MIC after 25 serial passages at sub-MIC to MIC after 1 passage by microbroth dilution assay. It counts as functional.
Data set [4] relates to Pseudomonas aeruginosa PAO1. The data set is described as follows: Inhibition of RND efflux pump in Pseudomonas aeruginosa PAO1 assessed as potentiation of minocycline-induced antibacterial activity at 8 ug/ml after 18 to 24 hrs by checker board assay. In short, it runs like this:
(§2)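 Checkerboard in MHB: antibiotic 2-fold diluted along one axis, test agent 2-fold diluted along the other. Overnight culture standardized to 0.5 McFarland in saline, diluted 1:50 in MHB, added to wells, incubated 37 °C for 18 h. MIC is the lowest concentration with no growth. FIC = MIC in combination / MIC alone; FIC index = sum of both FICs.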

Data set [5] concerns Pseudomonas aeruginosa. The data set is described as follows: Induction of membrane destabilization in Pseudomonas aeruginosa PAO1 assessed as increase in tetracycline uptake at 5 ug/ml measured at 1 min interval for 30 mins by fluorescence assay. It counts as functional.
In data set [6] the test system is Pseudomonas aeruginosa PAO1. Put plainly: Inhibition of RND efflux pump in Pseudomonas aeruginosa PAO1 assessed as potentiation of minocycline-induced antibacterial activity by measuring minocycline MIC at 8 ug/ml after 18 to 24 hrs by microbroth dilution assay (reference value: 8 ug/ml). In short, it runs like this: (§3)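 Absolute minocycline MIC taken from checkerboard broth dilution with a fixed 8 μg/mL adjuvant. Inoculum was a 0.5 McFarland saline suspension diluted 1:50 in MHB, incubated 37 °C for 18 h. MIC is the lowest concentration with no growth.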

Data set [7] deals with Pseudomonas aeruginosa. Put plainly: Antibacterial activity against Pseudomonas aeruginosa PAO1 after 18 to 24 hrs by microbroth dilution assay. It counts as functional. In outline: as §2
(In general: Broth dilution looks for growth in wells or tubes with falling amounts of substance.)

Data set [8] has as its system Enterobacter cloacae. The data set is described as follows: Inhibition of RND efflux pump in Enterobacter cloacae isolate 117029 assessed as potentiation of minocycline-induced antibacterial activity by measuring minocycline MIC at 8 ug/ml after 18 to 24 hrs by microbroth dilution assay (reference value: 128 to 256 ug/ml). In outline: as §3
The nature of data set [9]: Toxicity in Galleria mellonella assessed as death at 100 mg/kg after 24 hrs relative to control. The note with it: in vivo, read-out: Activity. It counts as organism-based.
In data set [10] the test system is Pseudomonas aeruginosa PAO1. The data set is described as follows: Inhibition of RND efflux pump in Pseudomonas aeruginosa PAO1 assessed as increase in tetracycline uptake at 13.6 ug/ml measured at 1 min interval for 30 mins by fluorescence assay. In outline:
as §1

For data set [11], the system named is Enterobacter cloacae. The data set is described as follows: Inhibition of RND efflux pump in Enterobacter cloacae isolate 117029 assessed as potentiation of minocycline-induced antibacterial activity at 8 ug/ml after 18 to 24 hrs by microbroth dilution assay. In short, it runs like this: as §2
Data set [12] relates to Pseudomonas aeruginosa PAO1. Put plainly: Inhibition of RND efflux pump in Pseudomonas aeruginosa PAO1 assessed as potentiation of minocycline-induced antibacterial activity by measuring ratio of minocycline MIC after 25 serial passages to minocycline MIC at sub-MIC after 18 to 24 hrs by microbroth dilution assay.
Data set [13] relates to Klebsiella pneumoniae. The data set is described as follows: Antibacterial activity against Klebsiella pneumoniae isolate 116381 after 18 to 24 hrs by microbroth dilution assay. It counts as functional. In short, it runs like this: as §2
In data set [14] the test system is Pseudomonas aeruginosa PAO1. Put plainly: Inhibition of RND efflux pump in Pseudomonas aeruginosa PAO1 assessed as potentiation of minocycline-induced antibacterial activity by measuring fold reduction in minocycline MIC at 8 ug/ml after 18 to 24 hrs by microbroth dilution assay relative to minocycline alone. In outline: as §3
In data set [15] the test system is Enterobacter cloacae. Put plainly: Antibacterial activity against Enterobacter cloacae isolate 117029 after 18 to 24 hrs by microbroth dilution assay. It counts as functional. In outline:
as §2

Data set [16] concerns Klebsiella pneumoniae. Put plainly: Inhibition of RND efflux pump in Klebsiella pneumoniae isolate 116381 assessed as potentiation of minocycline-induced antibacterial activity at 8 ug/ml after 18 to 24 hrs by microbroth dilution assay. In short, it runs like this: as §2
Data set [17] deals with Klebsiella pneumoniae. Put plainly: Inhibition of RND efflux pump in Klebsiella pneumoniae isolate 116381 assessed as potentiation of minocycline-induced antibacterial activity by measuring minocycline MIC at 8 ug/ml after 18 to 24 hrs by microbroth dilution assay (reference value: 128 ug/ml). In outline: as §3
Data set [18] has as its system Pseudomonas aeruginosa. Put plainly: Antibacterial activity against XDR Pseudomonas aeruginosa isolate P262-101856 infected in Galleria mellonella assessed as protection against bacterial infection by measuring larval death at 75 mg/kg up to 24 hrs relative to control. It counts as functional. In outline: (§4)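 G. mellonella larvae infected with 1.0 × 10^5/mL CFU of XDR P. aeruginosa 101856. A single-dose injection of agent, alone or with minocycline, given 2 h post-infection. Survival scored up to 24 h. 15 larvae per experiment from different batches, two experiments per dosage (n = 30). Significance 0 vs 24 h at P ≤ 0.05.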

In data set [19] the test system is Pseudomonas aeruginosa. The data set is described as follows: Inhibition of RND efflux pump in XDR Pseudomonas aeruginosa isolate P262-101856 infected in Galleria mellonella assessed as potentiation of minocycline-induced antibacterial activity by measuring larval survival rate at 75 mg/kg co-treated with 75 mg/kg minocycline measured after 24 hrs relative to control. It counts as organism-based. In outline:
as §4

In data set [20] the test system is Pseudomonas aeruginosa. Put plainly: Inhibition of RND efflux pump in XDR Pseudomonas aeruginosa isolate P262-101856 infected in Galleria mellonella assessed as potentiation of minocycline-induced antibacterial activity by measuring larval death rate at 75 mg/kg co-treated with 75 mg/kg minocycline measured after 24 hrs relative to control. It counts as organism-based. More on the design: scale not given: the % may be the effect or the level left. In outline: as §4

Data set [21] relates to Pseudomonas aeruginosa PAO1. The data set is described as follows: Inhibition of RND efflux pump in Pseudomonas aeruginosa PAO1 assessed as increase in tetracycline uptake up to 5.7 ug/ml measured at 1 min interval for 30 mins by fluorescence assay.
In data set [22] the test system is Pseudomonas aeruginosa PAO1. Put plainly: Inhibition of RND efflux pump in Pseudomonas aeruginosa PAO1 assessed as increase in tetracycline uptake up to 8.2 ug/ml measured at 1 min interval for 30 mins by fluorescence assay. In short, it runs like this: as §1

≈ marks a conversion by molar mass, not a printed value. Calls of active or inactive are those of the source. The rule behind the calls is not given here.

Take COLISTIN: the result with Pseudomonas aeruginosa [1] and in the data set on Pseudomonas aeruginosa [2] was Active. Also, the Ratio in the data set with Pseudomonas aeruginosa [3] was more than 1024. In addition, in [4], the fractional inhibitory concentration index (FICI) was determined as 0.5.

`N#CC(C#N)=NNc1cccc(Cl)c1`: the result with Pseudomonas aeruginosa [5] was Active.

In the case of Cetrimonium bromide, the fractional inhibitory concentration index (FICI) in data set [4] was found to be 0.75.

With `NC[C@H]1O[C@H](O[C@H]2[C@H](OCCCCCCCCCCN3CCN(Cc4cccc5ccccc45)CC3)[C@@H](O[C@H]3O[C@H](CO)[C@@H](O)[C@H](N)[C@H]3O)[C@H](N)C[C@@H]2N)[C@H](N)C[C@@H]1O.O=C(O)C(F)(F)F.O=C(O)C(F)(F)F.O=C(O)C(F)(F)F.O=C(O)C(F)(F)F.O=C(O)C(F)(F)F.O=C(O)C(F)(F)F.O=C(O)C(F)(F)F`, the MIC in [6] was 1 mg/L; against Pseudomonas aeruginosa [7], more than 512 mg/L. Also, the fractional inhibitory concentration index (FICI) in data set [4] lay within 0.125 to 0.14.

For the compound `Cl.Cl.Cl.Cl.Cl.Cl.Cl.NC[C@H]1O[C@H](O[C@H]2[C@H](OCCCCN3CCN(Cc4cccc5ccccc45)CC3)[C@@H](O[C@H]3O[C@H](CO)[C@@H](O)[C@H](N)[C@H]3O)[C@H](N)C[C@@H]2N)[C@H](N)C[C@@H]1O`, the figures for the MIC (in [6]; against Pseudomonas aeruginosa [7]) were 4 mg/L and 512 mg/L, respectively. The fractional inhibitory concentration index (FICI) in data set [4] lay within 0.25 to 0.5.

Regarding `NC[C@H]1O[C@H](O[C@H]2[C@H](O)[C@@H](O[C@H]3O[C@H](CO)[C@@H](O)[C@H](N)[C@H]3O)[C@H](N)C[C@@H]2N)[C@H](N)C[C@@H]1O` [TOBRAMYCIN], in the data set on Pseudomonas aeruginosa [3], the Ratio was 256. Besides, in the data set on Pseudomonas aeruginosa [7], the MIC came out at 0.25 mg/L (≈ 0.535 µM). The fractional inhibitory concentration index (FICI) in data set [4] came to 1.06.

In the case of `NC[C@@H]1CN[C@@H](C(=O)N[C@H](CCc2ccccc2)C(=O)Nc2ccc3ccccc3c2)C1`, the MIC stood at 1 mg/L in data set [6]; 8 mg/L in the data set on Enterobacter cloacae [8]; 256 mg/L (≈ 595 µM) against Klebsiella pneumoniae [13]; 64 mg/L (≈ 149 µM) against Enterobacter cloacae [15]; 256 mg/L (≈ 595 µM) with Pseudomonas aeruginosa [7]; 4 mg/L in the data set with Klebsiella pneumoniae [17]. In data set [9], the mortality at 24 h is 80%. Besides, the inhibition entry in data set [10] was “Active”. For the same compound, the fractional inhibitory concentration index (FICI) in the data set on Enterobacter cloacae [11] was 0.13; in the data set with Klebsiella pneumoniae [16] it was 0.06; in data set [4] it was 0.13. Further, in [12], the Ratio was 4. Besides, in data set [14], the fold change (FC) came out at 8.

Consider `CN(C)c1ccc(O)c2c1C[C@H]1C[C@H]3[C@H](N(C)C)C(O)=C(C(N)=O)C(=O)[C@@]3(O)C(O)=C1C2=O` [MINOCYCLINE], for which the Ratio in the data set on Pseudomonas aeruginosa [3] is reported as 16. Further, the Activity in the data set with Pseudomonas aeruginosa [18] was 100%.

Turning to `c1ccc2c(CN3CCNCC3)cccc2c1`, the MIC in data set [6] was 8 mg/L; in the data set on Enterobacter cloacae [8], 128 mg/L; in the data set on Klebsiella pneumoniae [13] it was more than 512 mg/L; against Enterobacter cloacae [15] it was more than 512 mg/L; in the data set with Pseudomonas aeruginosa [7], 512 mg/L (≈ 2260 µM); in the data set with Klebsiella pneumoniae [17], 128 mg/L. For the same compound, in the data set on Pseudomonas aeruginosa [19], the Survival is 0%. The fractional inhibitory concentration index (FICI) with Enterobacter cloacae [11] was more than 0.5; with Klebsiella pneumoniae [16], 0.25 to 0.38; in [4], 1.02. The Activity with Pseudomonas aeruginosa [20] and in the data set with Pseudomonas aeruginosa [18] was 100% throughout. Further, the inhibition entry in data set [21] is “inactive”.

`Cl.Cl.Cl.Cl.Cl.Cl.Cl.NC[C@H]1O[C@H](O[C@H]2[C@H](OCCCCCCN3CCN(Cc4cccc5ccccc45)CC3)[C@@H](O[C@H]3O[C@H](CO)[C@@H](O)[C@H](N)[C@H]3O)[C@H](N)C[C@@H]2N)[C@H](N)C[C@@H]1O`: the MIC in data set [6] was 4 mg/L; against Pseudomonas aeruginosa [7], more than 512 mg/L. Further, in data set [4], the fractional inhibitory concentration index (FICI) fell in the range of 0.25 to 0.5.

As to `Cl.Cl.Cl.Cl.Cl.Cl.Cl.NC[C@H]1O[C@H](O[C@H]2[C@H](OCCN3CCN(Cc4cccc5ccccc45)CC3)[C@@H](O[C@H]3O[C@H](CO)[C@@H](O)[C@H](N)[C@H]3O)[C@H](N)C[C@@H]2N)[C@H](N)C[C@@H]1O`, the MIC in data set [6] came to 4 mg/L; against Pseudomonas aeruginosa [7], 128 mg/L. In data set [4], the fractional inhibitory concentration index (FICI) was 0.53.

`Fc1ccc([C@@H]2CCNC[C@H]2COc2ccc3c(c2)OCO3)cc1` [PAROXETINE]: the MIC in [6] came to 8 mg/L; in the data set on Enterobacter cloacae [8], 64 mg/L; in the data set with Klebsiella pneumoniae [13], 128 mg/L (≈ 389 µM); in the data set with Enterobacter cloacae [15] it was 64 mg/L (≈ 194 µM); against Pseudomonas aeruginosa [7], 512 mg/L (≈ 1550 µM); in the data set with Klebsiella pneumoniae [17] it was 128 mg/L. For the same compound, the fractional inhibitory concentration index (FICI) turned out to be 0.5 in the data set with Enterobacter cloacae [11], 0.63 in the data set with Klebsiella pneumoniae [16] and 1.02 in data set [4]. In addition, the Activity in the data set with Pseudomonas aeruginosa [20] is 100%. Also, the inhibition result in data set [22] is “inactive”.

Turning to `Cl.Cl.Cl.Cl.Cl.Cl.Cl.NC[C@H]1O[C@H](O[C@H]2[C@H](OCCCCCCCCN3CCN(Cc4cccc5ccccc45)CC3)[C@@H](O[C@H]3O[C@H](CO)[C@@H](O)[C@H](N)[C@H]3O)[C@H](N)C[C@@H]2N)[C@H](N)C[C@@H]1O`, the MIC is 2 mg/L in data set [6] and more than 512 mg/L in the data set on Pseudomonas aeruginosa [7]. In addition, the fractional inhibitory concentration index (FICI) in data set [4] fell in the range of 0.125 to 0.25.
